Active and inactive are the calls of the source. The calls are words filed in the database; no cut-off is given here.
Experiments:
[1] = test system: DU-145; assay: Growth inhibitory activity against human prostate DU-145 cell line; type: functional
How it was run: (§1)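 Growth inhibition in human cancer cell culture. GI50 is the concentration giving 50% growth inhibition. Compounds were tested at concentrations up to […].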

[2] = molecular target: T1, DNA topoisomerase 1 (Homo sapiens) (UniProt P11387); assay: Induction of topoisomerase I mediated DNA cleavage; Activity similar to parent compound 1
T1 sequence (whole entry): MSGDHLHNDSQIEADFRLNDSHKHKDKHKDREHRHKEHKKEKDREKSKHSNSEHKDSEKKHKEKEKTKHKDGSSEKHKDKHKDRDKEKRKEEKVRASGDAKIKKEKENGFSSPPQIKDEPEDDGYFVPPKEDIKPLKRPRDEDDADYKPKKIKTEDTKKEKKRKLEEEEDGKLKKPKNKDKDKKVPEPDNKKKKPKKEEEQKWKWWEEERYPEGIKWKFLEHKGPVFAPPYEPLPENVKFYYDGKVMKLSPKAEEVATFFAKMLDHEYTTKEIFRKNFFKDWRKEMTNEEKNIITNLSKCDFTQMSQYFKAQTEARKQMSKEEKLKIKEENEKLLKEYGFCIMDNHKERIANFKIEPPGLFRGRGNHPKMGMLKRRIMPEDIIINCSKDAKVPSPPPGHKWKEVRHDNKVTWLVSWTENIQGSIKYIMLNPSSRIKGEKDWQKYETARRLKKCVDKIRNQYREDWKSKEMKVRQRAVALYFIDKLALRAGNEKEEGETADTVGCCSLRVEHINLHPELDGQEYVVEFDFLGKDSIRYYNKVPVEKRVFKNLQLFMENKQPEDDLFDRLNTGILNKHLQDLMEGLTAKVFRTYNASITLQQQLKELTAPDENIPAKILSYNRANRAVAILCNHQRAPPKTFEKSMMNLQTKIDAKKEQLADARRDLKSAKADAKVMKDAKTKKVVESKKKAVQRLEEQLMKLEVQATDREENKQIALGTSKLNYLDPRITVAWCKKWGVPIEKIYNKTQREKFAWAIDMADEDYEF

[3] = Growth inhibitory activity against human CNSSF-539 cell line; type: functional; how it was run: as §1
[4] = test system: HOP-62; assay: Growth inhibitory activity against human lung HOP-62 cell line; type: functional; how it was run: as §1
[5] = test system: SN12C; assay: Growth inhibitory activity against human renal SN12C cell line; type: functional; how it was run: as §1
[6] = test system: OVCAR-3; assay: Growth inhibitory activity against human ovarian OVCAR-3 cell line; type: functional; how it was run: as §1
[7] = test system: UACC-62; assay: Growth inhibitory activity against human melanoma UACC-62 cell line; type: functional; how it was run: as §1
[8] = test system: MDA-MB-435; assay: Growth inhibitory activity against human breast MDA-MB-435 cell line; type: functional; how it was run: as §1
[9] = test system: HCT-116; assay: Growth inhibitory activity against human colon HCT116 cell line; type: functional; how it was run: as §1
[10] = test system: Panel (Carcinoma cell lines); assay: Mean graph mid point for growth inhibition of human cancer cell lines; type: functional; design: unit not given here
How it was run: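 Mean graph midpoint of growth inhibition, taken across all human cancer cell lines successfully tested. Compounds were tested at concentrations up to […], and GI50 is the concentration giving 50% growth inhibition.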

[11] = molecular target: T1, DNA topoisomerase 1 (Homo sapiens); assay: Induction of topoisomerase I mediated DNA cleavage; Greater activity than parent compound 1
[12] = molecular target: T1, DNA topoisomerase 1 (Homo sapiens); assay: Induction of topoisomerase I mediated DNA cleavage; greater activity than parent compound 1
[13] = molecular target: T1, DNA topoisomerase 1 (Homo sapiens); assay: Induction of topoisomerase I mediated DNA cleavage; Activity similar to 1 uM camptothecin; weak activity

SMILES | GI50 [1] [nM] | DNA cleavage [2] | GI50 [3] [nM] | GI50 [4] [nM] | GI50 [5] [nM] | GI50 [6] [nM] | GI50 [7] [nM] | GI50 [8] [nM] | GI50 [9] [nM] | Mean graph mid point [10] | DNA cleavage [11] | DNA cleavage [12] | DNA cleavage [13]
CCCn1c2c(c3ccccc3c1=O)C(=O)c1cc3c(cc1-2)OCO3 | > 100000 | Activity similar to parent compound 1 | > 100000 | > 100000 | > 100000 | 20900 | > 100000 | > 100000 | 30200 | 66.1 | – | – | –
COc1cc2c3c(n(CCN)c(=O)c2cc1OC)-c1cc2c(cc1C3=O)OCO2.Cl | 400 | – | 1300 | 580 | 360 | 860 | 140 | 1040 | 68 | 0.34 | Greater activity than compound 1 | – | –
CC[C@@]1(O)C(=O)OCc2c1cc1n(c2=O)Cc2cc3ccccc3nc2-1 [CAMPTOTHECIN] | – | – | 10 | – | – | – | – | – | – | 0.04 | Active | – | –
Cl.NCCn1c2c(c3ccccc3c1=O)C(=O)c1ccccc1-2 | 760 | – | 210 | 620 | 490 | 710 | 920 | 920 | 270 | 0.53 | – | greater activity than compound 1 | –
COc1cc2c3c(n(C)c(=O)c2cc1OC)-c1cc2c(cc1C3=O)OCO2 | 37000 | Activity similar to parent compound 1 | 41000 | 1300 | 68000 | – | 4200 | 96000 | 35000 | 20 | – | – | –
COc1cc2c(cc1OC)-c1c(c3ccccc3c(=O)n1CCCN)C2=O.Cl | – | Activity similar to parent compound 1 | 2930 | – | – | – | – | – | – | 0.62 | – | – | –
Cl.NCCCCn1c2c(c3ccccc3c1=O)C(=O)c1ccccc1-2 | 10 | – | 100 | 80 | 40 | 520 | 50 | 840 | 100 | 0.16 | – | greater activity than compound 1 | –
O=C1c2ccccc2-c2c1c1ccccc1c(=O)n2CCCl | – | – | 2240 | – | – | – | – | – | – | – | – | – | +/-
CCn1c2c(c3cc(OC)c(OC)cc3c1=O)C(=O)c1cc3c(cc1-2)OCO3 | 2300 | – | 2000 | 2200 | 3600 | 3000 | 2100 | 2600 | 2600 | 2.4 | – | – | +/-
COc1cc2c3c(n(CCCNCCO)c(=O)c2cc1OC)-c1cc2c(cc1C3=O)OCO2.Cl | > 10 | – | 40 | – | > 10 | 350 | – | – | – | 0.11 | Greater activity than compound 1 | – | –
CN(C)CCCn1c2c(c3ccccc3c1=O)C(=O)c1ccccc1-2 | 1320 | – | – | 1740 | 910 | 1700 | 510 | 2820 | 580 | 1.86 | – | greater activity than compound 1 | –
O=C1c2ccccc2-c2c1c1ccccc1c(=O)n2CCCO | – | Activity similar to parent compound 1 | 52500 | – | – | – | – | – | – | – | – | – | –
COc1cc2c3c(n(CCCN(C)C)c(=O)c2cc1OC)-c1cc2c(cc1C3=O)OCO2 | 140 | – | 190 | 18 | 900 | 1400 | 540 | 650 | 120 | 0.35 | Greater activity than compound 1 | – | –
